Converted amounts (≈) assume the structure as drawn.
Columns and labels:
[1] = system: Talaromyces funiculosus; test: Antifungal activity against Penicillium funiculosum ATCC 36839 after 72 hrs by serial dilution method; format: functional; conditions: ATCC 36839, 72 h
Outline: (§1)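 Fungi were kept on malt agar at 4 °C and sub-cultured monthly. Spores were washed off the agar with sterile 0.85% saline containing 0.1% Tween 80 (v/v). Modified microdilution in 96-well plates. MIC is the lowest concentration with no visible growth under the binocular microscope. Inoculum checked on malt agar for contamination and validity.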

[2] = system: Pseudomonas aeruginosa; test: Antibacterial activity against Pseudomonas aeruginosa ATCC 27853 after 72 hrs by serial sub-cultivation method; format: functional; conditions: ATCC 27853, 72 h
Outline: (§2)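 MBC was found by serial sub-cultivation of 2 µl from the MIC wells into plates holding 100 µl broth per well, then incubation for 72 h. MBC is the lowest concentration with no visible growth, i.e. 99.5% killing of the original inoculum. Bacterial inoculum was 1.0 × 10^4 cfu per well in LB broth. Duplicate, repeated three times.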

[3] = system: Salmonella typhimurium; test: Antibacterial activity against Salmonella Typhimurium ATCC 13311 after 72 hrs by serial sub-cultivation method; format: functional, Salmonella enterica subsp. enterica serovar Typhimurium; conditions: Salmonella enterica, ATCC 13311, 72 h; outline: as §2
[4] = system: Aspergillus niger; test: Antifungal activity against Aspergillus niger ATCC 6275 after 72 hrs by serial dilution method; format: functional; conditions: ATCC 6275, 72 h; outline: as §1
[5] = system: Talaromyces funiculosus; test: Antifungal activity against Penicillium funiculosum ATCC 36839 after 72 hrs by serial sub-cultivation method; format: functional; conditions: ATCC 36839, 72 h
Outline: (§3)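 MFC was found by serial sub-cultivation of 2 µl into plates holding 100 µl broth per well, then incubation 72 h at 28 °C. MFC is the lowest concentration with no visible growth, taken as 99.5% killing of the original inoculum. Spore inocula came from malt agar cultures washed with 0.85% saline and 0.1% Tween 80.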

[6] = system: Micrococcus flavus; test: Antibacterial activity against Micrococcus flavus ATCC 10240 after 72 hrs by serial sub-cultivation method; format: functional; conditions: ATCC 10240, 72 h; outline: as §2
[7] = system: Aspergillus flavus; test: Antifungal activity against Aspergillus flavus ATCC 9643 after 72 hrs by serial sub-cultivation method; format: functional; conditions: ATCC 9643, 72 h; outline: as §3
[8] = system: Bacillus cereus; test: Antibacterial activity against Bacillus cereus clinical isolate after 72 hrs by serial sub-cultivation method; format: functional; outline: as §2
[9] = system: Micrococcus flavus; test: Antibacterial activity against Micrococcus flavus ATCC 10240 after 24 hrs; format: functional; conditions: ATCC 10240, 24 h
Outline: (§4)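 Broth microdilution MIC in 96-well plates. Compounds in LB broth with bacterial inoculum of 1.0 × 10^4 cfu per well, from suspensions adjusted with sterile saline to 1.0 × 10⁵ CFU/ml. Incubated 24 h at […] as printed. MIC taken as the lowest concentration with no visible growth under the binocular microscope. OD at 655 nm also read against blank. Streptomycin and ampicillin as positive controls. Duplicate, repeated three times.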

[10] = system: Trichoderma viride; test: Antifungal activity against Trichoderma viride IAM 5061 after 72 hrs by serial dilution method; format: functional; conditions: IAM 5061, 72 h; outline: as §1
[11] = system: Trichoderma viride; test: Antifungal activity against Trichoderma viride IAM 5061 after 72 hrs by serial sub-cultivation method; format: functional; conditions: IAM 5061, 72 h; outline: as §3
[12] = system: Bacillus cereus; test: Antibacterial activity against Bacillus cereus clinical isolate after 24 hrs; format: functional; outline: as §4
[13] = system: Escherichia coli; test: Antibacterial activity against Escherichia coli ATCC 35210 after 72 hrs by serial sub-cultivation method; format: functional; conditions: ATCC 35210, 72 h; outline: as §2
[14] = system: Aspergillus versicolor; test: Antifungal activity against Aspergillus versicolor ATCC 11730 after 72 hrs by serial sub-cultivation method; format: functional; conditions: ATCC 11730, 72 h; outline: as §3
[15] = system: Fulvia fulva; test: Antifungal activity against Fulvia fulva TK 5318 after 72 hrs by serial dilution method; format: functional; conditions: TK 5318, 72 h; outline: as §1
[16] = system: Fulvia fulva; test: Antifungal activity against Fulvia fulva TK 5318 after 72 hrs by serial sub-cultivation method; format: functional; conditions: TK 5318, 72 h; outline: as §3
[17] = system: Salmonella typhimurium; test: Antibacterial activity against Salmonella Typhimurium ATCC 13311 after 24 hrs; format: functional, Salmonella enterica subsp. enterica serovar Typhimurium; conditions: Salmonella enterica, ATCC 13311, 24 h; outline: as §4
[18] = system: Aspergillus fumigatus; test: Antifungal activity against Aspergillus fumigatus plant isolate after 72 hrs by serial dilution method
[19] = system: Aspergillus niger; test: Antifungal activity against Aspergillus niger ATCC 6275 after 72 hrs by serial sub-cultivation method; format: functional; conditions: ATCC 6275, 72 h; outline: as §3
[20] = system: Listeria monocytogenes; test: Antibacterial activity against Listeria monocytogenes NCTC 7973 after 72 hrs by serial sub-cultivation method; format: functional; conditions: NCTC 7973, 72 h; outline: as §2
[21] = system: Escherichia coli; test: Antibacterial activity against Escherichia coli ATCC 35210 after 24 hrs; format: functional; conditions: ATCC 35210, 24 h; outline: as §4
[22] = system: Pseudomonas aeruginosa; test: Antibacterial activity against Pseudomonas aeruginosa ATCC 27853 after 24 hrs; format: functional; conditions: ATCC 27853, 24 h; outline: as §4
[23] = system: Proteus mirabilis; test: Antibacterial activity against Proteus mirabilis after 72 hrs by serial sub-cultivation method; format: functional; outline: as §2
[24] = system: Penicillium ochrochloron; test: Antifungal activity against Penicillium ochrochloron ATCC 9112 after 72 hrs by serial dilution method; format: functional; conditions: ATCC 9112, 72 h; outline: as §1
[25] = system: Penicillium ochrochloron; test: Antifungal activity against Penicillium ochrochloron ATCC 9112 after 72 hrs by serial sub-cultivation method; format: functional; conditions: ATCC 9112, 72 h; outline: as §3
[26] = system: Proteus mirabilis; test: Antibacterial activity against Proteus mirabilis after 24 hrs; format: functional; outline: as §4
[27] = system: Aspergillus fumigatus; test: Antifungal activity against Aspergillus fumigatus plant isolate after 72 hrs by serial sub-cultivation method
[28] = system: Aspergillus versicolor; test: Antifungal activity against Aspergillus versicolor ATCC 11730 after 72 hrs by serial dilution method; format: functional; conditions: ATCC 11730, 72 h; outline: as §1
[29] = system: Staphylococcus aureus; test: Antibacterial activity against Staphylococcus aureus ATCC 6538 after 24 hrs; format: functional; conditions: ATCC 6538, 24 h; outline: as §4
[30] = system: Staphylococcus aureus; test: Antibacterial activity against Staphylococcus aureus ATCC 6538 after 72 hrs by serial sub-cultivation method; format: functional; conditions: ATCC 6538, 72 h; outline: as §2
[31] = system: Listeria monocytogenes; test: Antibacterial activity against Listeria monocytogenes NCTC 7973 after 24 hrs; format: functional; conditions: NCTC 7973, 24 h; outline: as §4
[32] = system: Aspergillus flavus; test: Antifungal activity against Aspergillus flavus ATCC 9643 after 72 hrs by serial dilution method; format: functional; conditions: ATCC 9643, 72 h; outline: as §1

| MIC [1] [µM] | MIC [4] [µM] | MIC [9] [µM] | MIC [10] [µM] | MIC [12] [µM] | MIC [15] [µM] | MIC [17] [µM] | SMILES | MBC [2] [µM] | MBC [3] [µM] | MFC [5] [µM] | MBC [6] [µM] | MFC [7] [µM] | MBC [8] [µM] | MFC [11] [µM] | MBC [13] [µM] | MFC [14] [µM] | MFC [16] [µM] | MIC [18] [µM] | MFC [19] [µM] | MBC [20] [µM] | also measured |
| --- | --- | --- | --- | --- | --- | --- | --- | --- | --- | --- | --- | --- | --- | --- | --- | --- | --- | --- | --- | --- | --- |
| 11.6 (≈ 5.24 µg/mL) | 17.3 (≈ 7.81 µg/mL) | 23.1 (≈ 10.4 µg/mL) | 11.6 (≈ 5.24 µg/mL) | 23.1 (≈ 10.4 µg/mL) | 5.8 (≈ 2.62 µg/mL) | 11.6 (≈ 5.24 µg/mL) | COc1ccc(/C=C2\S/C(=N\c3nc(C45CC6CC(CC(C6)C4)C5)cs3)NC2=O)cc1 | 23.1 (≈ 10.4 µg/mL) | 23.1 (≈ 10.4 µg/mL) | 23.1 (≈ 10.4 µg/mL) | 46.2 (≈ 20.9 µg/mL) | 23.1 (≈ 10.4 µg/mL) | 23.1 (≈ 10.4 µg/mL) | 23.1 (≈ 10.4 µg/mL) | 23.1 (≈ 10.4 µg/mL) | 23.1 (≈ 10.4 µg/mL) | 23.1 (≈ 10.4 µg/mL) | 17.3 (≈ 7.81 µg/mL) | 23.1 (≈ 10.4 µg/mL) | 46.2 (≈ 20.9 µg/mL) | MIC [21]: 11.6 µM (≈ 5.24 µg/mL); MIC [22]: 11.6 µM (≈ 5.24 µg/mL); MBC [23]: 69.3 µM (≈ 31.3 µg/mL); MIC [24]: 11.6 µM (≈ 5.24 µg/mL); MFC [25]: 23.1 µM (≈ 10.4 µg/mL); MIC [26]: 46.2 µM (≈ 20.9 µg/mL); MFC [27]: 23.1 µM (≈ 10.4 µg/mL); MIC [28]: 17.3 µM (≈ 7.81 µg/mL); MIC [29]: 23.1 µM (≈ 10.4 µg/mL); MBC [30]: 46.2 µM (≈ 20.9 µg/mL); MIC [31]: 23.1 µM (≈ 10.4 µg/mL); MIC [32]: 17.3 µM (≈ 7.81 µg/mL) |
| 21.9 (≈ 9.99 µg/mL) | 11 (≈ 5.02 µg/mL) | 11 (≈ 5.02 µg/mL) | 11 (≈ 5.02 µg/mL) | 16.4 (≈ 7.48 µg/mL) | 16.4 (≈ 7.48 µg/mL) | 21.9 (≈ 9.99 µg/mL) | O=C1N/C(=N/c2nc(C34CC5CC(CC(C5)C3)C4)cs2)S/C1=C\c1cccc(Cl)c1 | 43.8 (≈ 20 µg/mL) | 43.8 (≈ 20 µg/mL) | 21.9 (≈ 9.99 µg/mL) | 21.9 (≈ 9.99 µg/mL) | 21.9 (≈ 9.99 µg/mL) | 21.9 (≈ 9.99 µg/mL) | 21.9 (≈ 9.99 µg/mL) | 43.8 (≈ 20 µg/mL) | 21.9 (≈ 9.99 µg/mL) | 21.9 (≈ 9.99 µg/mL) | 11 (≈ 5.02 µg/mL) | 21.9 (≈ 9.99 µg/mL) | 43.8 (≈ 20 µg/mL) | MIC [21]: 21.9 µM (≈ 9.99 µg/mL); MIC [22]: 21.9 µM (≈ 9.99 µg/mL); MBC [23]: 65.7 µM (≈ 30 µg/mL); MIC [24]: 5.5 µM (≈ 2.51 µg/mL); MFC [25]: 11 µM (≈ 5.02 µg/mL); MIC [26]: 43.8 µM (≈ 20 µg/mL); MFC [27]: 21.9 µM (≈ 9.99 µg/mL); MIC [28]: 11 µM (≈ 5.02 µg/mL); MIC [29]: 16.4 µM (≈ 7.48 µg/mL); MBC [30]: 43.8 µM (≈ 20 µg/mL); MIC [31]: 21.9 µM (≈ 9.99 µg/mL); MIC [32]: 16.4 µM (≈ 7.48 µg/mL) |

Source: ChEMBL document CHEMBL1157665, “Novel 4-thiazolidinone derivatives as potential antifungal and antibacterial drugs” (2010)
